Assay results reported in ChEMBL document CHEMBL3091413, “Fine molecular tuning at position 4 of 2H-chromen-2-one derivatives in the search of potent and selective monoamine oxidase B inhibitors” (Eur J Med Chem, 2013).

Legend:
[1] = target: T1, Amine oxidase [flavin-containing] B (Rattus norvegicus, UniProt P19643); assay: Inhibition of Sprague-Dawley rat MAO-B using Kynuramine as substrate assessed as formation of 4-hydroxyquinoline preincubated for 5 mins prior to substrate addition measured for 5 mins by spectrophotometry
T1 sequence (P19643 whole entry): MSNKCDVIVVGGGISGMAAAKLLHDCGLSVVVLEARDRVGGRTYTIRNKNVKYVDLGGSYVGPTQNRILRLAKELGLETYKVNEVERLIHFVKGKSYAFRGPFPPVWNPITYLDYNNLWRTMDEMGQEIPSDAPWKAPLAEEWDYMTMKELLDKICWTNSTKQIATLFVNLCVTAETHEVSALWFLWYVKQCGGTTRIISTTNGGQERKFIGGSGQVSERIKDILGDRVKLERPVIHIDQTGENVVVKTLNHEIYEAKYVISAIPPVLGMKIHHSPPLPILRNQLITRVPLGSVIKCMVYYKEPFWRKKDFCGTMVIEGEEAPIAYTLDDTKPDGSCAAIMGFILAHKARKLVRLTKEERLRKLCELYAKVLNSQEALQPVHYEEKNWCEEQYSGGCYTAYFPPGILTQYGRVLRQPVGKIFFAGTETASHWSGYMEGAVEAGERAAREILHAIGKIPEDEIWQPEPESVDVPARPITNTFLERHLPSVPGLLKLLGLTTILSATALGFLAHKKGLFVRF

[2] = target: T2, MAO-A (amine oxidase [flavin-containing] A) (Rattus norvegicus, UniProt P21396); assay: Inhibition of Sprague-Dawley rat MAO-A using Kynuramine as substrate assessed as formation of 4-hydroxyquinoline at 10 uM preincubated for 5 mins prior to substrate addition measured for 5 mins by spectrophotometry; conditions: rat MAO-A enzyme preparation, probe kynuramine
T2 sequence (P21396 whole entry): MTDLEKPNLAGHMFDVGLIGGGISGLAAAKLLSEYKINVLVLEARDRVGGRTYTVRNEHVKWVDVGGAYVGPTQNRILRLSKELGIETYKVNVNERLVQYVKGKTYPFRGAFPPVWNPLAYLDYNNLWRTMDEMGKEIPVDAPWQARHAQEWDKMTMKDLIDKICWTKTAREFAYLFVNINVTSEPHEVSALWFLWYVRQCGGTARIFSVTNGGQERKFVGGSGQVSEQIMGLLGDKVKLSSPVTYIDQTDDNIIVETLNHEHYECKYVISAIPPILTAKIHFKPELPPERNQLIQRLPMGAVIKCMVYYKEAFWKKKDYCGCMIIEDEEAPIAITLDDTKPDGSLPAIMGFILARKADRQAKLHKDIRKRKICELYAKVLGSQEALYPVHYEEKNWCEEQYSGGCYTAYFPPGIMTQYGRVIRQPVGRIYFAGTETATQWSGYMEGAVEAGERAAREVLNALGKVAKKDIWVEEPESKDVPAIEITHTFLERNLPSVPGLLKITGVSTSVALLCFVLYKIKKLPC

[3] = target: T3, Amine oxidase [flavin-containing] A (Rattus norvegicus, UniProt P21396); assay: Inhibition of Sprague-Dawley rat MAO-A using Kynuramine as substrate assessed as formation of 4-hydroxyquinoline preincubated for 5 mins prior to substrate addition measured for 5 mins by spectrophotometry
T3 sequence (P21396 whole entry): T2 sequence (P21396 whole entry)
In short: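 Enzyme source: crude brain mitochondrial fraction from male Sprague-Dawley rats (200-250 g), decapitated. Brains were washed in ice-cold isotonic Na2HPO4/KH2PO4 buffer (pH 7.40) with sucrose, fractionated by differential centrifugation, and stored at -40 °C in isotonic phosphate buffer (pH 7.4) with KCl. Kynuramine oxidation to 4-hydroxyquinoline was monitored spectrophotometrically. Values are the mean of two or three independent experiments.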

Rattus norvegicus = organism: Rattus norvegicus; assay: Selectivity ratio for Sprague-Dawley rat MAO-B to Sprague-Dawley rat MAO-A
In short: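 Selectivity index is pIC50 MAO-B minus pIC50 MAO-A (ΔpIC50), from the rat brain mitochondrial kynuramine assay.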

| SMILES | IC50 ([1]; read-out: pIC50 (converted)) | inhibition at 5 min, 10 µM [2] | IC50 [3] | Selectivity ratio (Rattus norvegicus) | IC50 ([1]; read-out: IC50) |
| --- | --- | --- | --- | --- | --- |
| O=c1cc(CN2CCOCC2)c2ccc(OCc3cccc(Cl)c3)cc2o1 | 2290 nM | 11% |  |  |  |
| O=c1cc(O)c2ccc(OCc3cccc(Cl)c3)cc2o1 | 479 nM | 6% |  |  |  |
| CN(C)C(=O)Cc1cc(=O)oc2cc(OCc3cccc(Cl)c3)ccc12 |  | 0% |  |  |  |
| CC(C)Oc1cc(=O)oc2cc(OCc3cccc(Cl)c3)ccc12 | 24500 nM | 3% |  |  |  |
| CCOC(=O)c1cc(=O)oc2cc(OCc3cccc(Cl)c3)ccc12 | 417 nM | 4.4% |  |  |  |
| O=C(O)c1cc(=O)oc2cc(OCc3cccc(Cl)c3)ccc12 |  | 0% |  |  |  |
| CNc1cc(=O)oc2cc(OCc3cccc(Cl)c3)ccc12 | 8.71 nM |  | 4070 nM |  |  |
| O=c1cc(Cl)c2ccc(OCc3cccc(Cl)c3)cc2o1 | 20.9 nM |  | 8910 nM |  |  |
| O=c1cc(Oc2ccccc2)c2ccc(OCc3cccc(Cl)c3)cc2o1 | 4070 nM | 0% |  |  |  |
| CC(O)c1cc(=O)oc2cc(OCc3cccc(Cl)c3)ccc12 (centres undefined) | 77.6 nM | 22% |  |  |  |
| CCNc1cc(=O)oc2cc(OCc3cccc(Cl)c3)ccc12 | 28.2 nM |  | 9330 nM |  |  |
| CN(C)Cc1cc(=O)oc2cc(OCc3cccc(Cl)c3)ccc12 |  | 5.7% |  |  |  |
| CC(C)Nc1cc(=O)oc2cc(OCc3cccc(Cl)c3)ccc12 | 7760 nM | 0% |  |  |  |
| O=C(COc1cc(=O)oc2cc(OCc3cccc(Cl)c3)ccc12)N1CCOCC1 | 12900 nM | 3.2% |  |  |  |
| O=c1cc(C(F)(F)F)c2ccc(OCc3cccc(Cl)c3)cc2o1 | 871 nM | 16% |  |  |  |
| Cc1cc(=O)oc2cc(OCc3cccc(Cl)c3)ccc12 | 7.41 nM |  | 5250 nM |  |  |
| CNC(=O)COc1cc(=O)oc2cc(OCc3cccc(Cl)c3)ccc12 | 33.9 nM | 11% |  |  |  |
| CC(=O)c1cc(=O)oc2cc(OCc3cccc(Cl)c3)ccc12 | 39.8 nM | 0% |  |  |  |
| CCNC(=O)Nc1cc(=O)oc2cc(OCc3cccc(Cl)c3)ccc12 |  | 0% |  |  |  |

| SMILES | IC50 ([1]; read-out: pIC50 (converted)) | inhibition at 5 min, 10 µM [2] | IC50 [3] | Selectivity ratio (Rattus norvegicus) | IC50 ([1]; read-out: IC50) |
| --- | --- | --- | --- | --- | --- |
| N#Cc1cc(=O)oc2cc(OCc3cccc(Cl)c3)ccc12 | 102 nM | 23% |  |  |  |
| CC(=O)Nc1cc(=O)oc2cc(OCc3cccc(Cl)c3)ccc12 | 38.9 nM |  | 282 nM |  |  |
| CCCNCc1cc(=O)oc2cc(OCc3cccc(Cl)c3)ccc12 | 204 nM | 3.2% |  |  |  |
| O=c1cc(Nc2ccccc2)c2ccc(OCc3cccc(Cl)c3)cc2o1 | 9770 nM | 0% |  |  |  |
| O=c1cc(O)c2ccc(OCc3cccc(F)c3)cc2o1 | 2090 nM | 0% |  |  |  |
| CCCCNCc1cc(=O)oc2cc(OCc3cccc(Cl)c3)ccc12 | 447 nM | 1.1% |  |  |  |
| O=c1cc(O)c2ccc(OCc3ccccc3)cc2o1 | 9120 nM | 2% |  |  |  |
| O=c1cc(CO)c2ccc(OCc3cccc(Cl)c3)cc2o1 | 5.25 nM |  | 10200 nM |  |  |
| NC(=O)c1cc(=O)oc2cc(OCc3cccc(Cl)c3)ccc12 | 234 nM | 14% |  |  |  |
| O=c1cc(CN2CCCC2)c2ccc(OCc3cccc(Cl)c3)cc2o1 | 1700 nM | 16% |  |  |  |
| O=c1cc(/C=N/O)c2ccc(OCc3cccc(Cl)c3)cc2o1 | 219 nM | 48% |  |  |  |
| COc1cc(=O)oc2cc(OCc3ccccc3)ccc12 | 100 nM | 22% |  |  |  |
| Nc1cc(=O)oc2cc(OCc3cccc(Cl)c3)ccc12 | 47.9 nM |  | 4170 nM |  |  |
| O=Cc1cc(=O)oc2cc(OCc3cccc(Cl)c3)ccc12 | 52.5 nM | 14% |  |  |  |
| CCOC(=O)Nc1cc(=O)oc2cc(OCc3cccc(Cl)c3)ccc12 | 589 nM | 21% |  |  |  |
| O=C(COc1cc(=O)oc2cc(OCc3cccc(Cl)c3)ccc12)N1CCCCC1 | 38900 nM | 9% |  |  |  |
| CCCOc1cc(=O)oc2cc(OCc3ccccc3)ccc12 | 575 nM | 0% |  |  |  |
| CCc1cc(=O)oc2cc(OCc3cccc(Cl)c3)ccc12 | 28.8 nM | 48% |  |  |  |
| O=c1cc(CCl)c2ccc(OCc3cccc(Cl)c3)cc2o1 | 43.7 nM | 21% |  |  |  |

Results, then the molecule that gave them:

| IC50 ([1]; read-out: pIC50 (converted)) | inhibition at 5 min, 10 µM [2] | IC50 [3] | Selectivity ratio (Rattus norvegicus) | IC50 ([1]; read-out: IC50) | SMILES |
| --- | --- | --- | --- | --- | --- |
| 407 nM | 12% |  |  |  | CCCOc1cc(=O)oc2cc(OCc3cccc(F)c3)ccc12 |
| 61.7 nM | 5.3% |  |  |  | CCCOc1cc(=O)oc2cc(OCc3cccc(Cl)c3)ccc12 |
| 501 nM | 10% |  |  |  | CN(C)C(=O)COc1cc(=O)oc2cc(OCc3cccc(Cl)c3)ccc12 |
|  | 0% |  |  |  | O=C(O)COc1cc(=O)oc2cc(OCc3cccc(Cl)c3)ccc12 |
| 5.75 nM | 27% |  |  |  | COc1cc(=O)oc2cc(OCc3cccc(Br)c3)ccc12 |
| 100 nM | 23% |  |  |  | COCOc1cc(=O)oc2cc(OCc3cccc(Cl)c3)ccc12 |
| 74.1 nM | 0% |  |  |  | CCCOc1cc(=O)oc2cc(OCc3cccc(Br)c3)ccc12 |
| 26.9 nM | 22% |  |  |  | CC(=O)COc1cc(=O)oc2cc(OCc3cccc(Cl)c3)ccc12 |
| 263 nM | 25% |  |  |  | CCOc1cc(=O)oc2cc(OCc3cccc(F)c3)ccc12 |
| 45.7 nM | 17% |  |  |  | N#CCOc1cc(=O)oc2cc(OCc3cccc(Cl)c3)ccc12 |
| 209 nM | 28% |  |  |  | O=c1cc(CCl)c2ccc(OCc3cccc(Br)c3)cc2o1 |
| 316 nM | 8.6% |  |  |  | CSCOc1cc(=O)oc2cc(OCc3cccc(Cl)c3)ccc12 |
| 1820 nM | 0% |  |  |  | CCOC(=O)COc1cc(=O)oc2cc(OCc3cccc(Cl)c3)ccc12 |
| 3.31 nM |  | 24000 nM | 7240 | 3.1 nM | NC(=O)COc1cc(=O)oc2cc(OCc3cccc(Cl)c3)ccc12 |
| 14.1 nM | 49% |  |  |  | O=c1cc(CO)c2ccc(OCc3cccc(Br)c3)cc2o1 |
| 759 nM | 0% |  |  |  | CCOc1cc(=O)oc2cc(OCc3ccccc3)ccc12 |
| 11 nM | 40% |  |  |  | CNCc1cc(=O)oc2cc(OCc3cccc(Br)c3)ccc12 |
| 36.3 nM | 49% |  |  |  | COc1cc(=O)oc2cc(OCc3cccc(F)c3)ccc12 |
| 8.91 nM |  | 8910 nM |  |  | NC(=O)COc1cc(=O)oc2cc(OCc3cccc(Br)c3)ccc12 |
| 490 nM | 0% |  |  |  | O=c1cc(O)c2ccc(OCc3cccc(Br)c3)cc2o1 |
| 126 nM | 2.5% |  |  |  | CCOc1cc(=O)oc2cc(OCc3cccc(Br)c3)ccc12 |
| 7.76 nM |  | 11700 nM |  |  | COc1cc(=O)oc2cc(OCc3cccc(Cl)c3)ccc12 |
| 115 nM | 2% |  |  |  | CCOc1cc(=O)oc2cc(OCc3cccc(Cl)c3)ccc12 |
